A selection: hits, their analogues and other compounds. The true share with any hit is near 3.9%.
STAT3 activator: IL-6 driven STAT3 reporter potentiators, primary screen, U3A cells, luciferase, luminescence, MLSCN library; 190,000 tested, 0.91% active; AID 871, 2007; activation (% of control), % at 5.6 µM; IL-6 STAT3-luciferase reporter; 100% = signal with IL-6 EC80 alone;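 active = activation above the screen-wide mean of compound activation plus 3 SD, cut at about 130% in these data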;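 also: 0% = background luminescence of wells with medium and substrate only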
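Material: STAT1-lacking human U3A cells, STAT3 luciferase reporter | Benchmarks: IL-6-only wells as 100% reference | Probe or stimulus: IL-6 (33 ng/mL) | Timing: Compound 1 h, then IL-6 6 h at 37 °C | Detection: Luminescence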
NF-kB neuron act: activators of NF-kB expression in neurons, primary screen, cell-based, HTS | human neuronal cells, NF-kB reporter expression; active compounds read high | fold change at 12.5 µM | 190,000 tested, 1.6% active | AID 1239, 2008; in the data active = fold change above about 3.3
APP 5'UTR act: activators of APP 5'UTR luciferase reporter, primary screen, SH-SY5Y cells; SH-SY5Y APP 5'UTR luciferase reporter, luminescence; zero percent = DMSO vehicle wells; activation, % at 2 µM; 190,000 tested, 1% active; AID 1276, 2008;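 active = activation above a set limit, based on mean plus 3 SD of controls, cut at about 140% in these data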
STAT1 blocker: STAT1 signaling inhibitors, primary screen, cell-based, HTS, luciferase reporter. NIH 3T3 STAT1-luciferase reporter, IFN-gamma, luminescence. inhibition, % at 5.5 µM. 200,000 tested, 0.35% active. AID 920, 2007;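 active = inhibition above a set limit, the mean inhibition across all tested compounds plus 3 SD, cut at about 34% in these data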;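 also: 0% = IFN-gamma with DMSO and 100% = IFN-gamma with 300 µM nifuroxazide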
STAT1 activator: STAT1 signaling activators, primary screen, cell-based, HTS, luciferase reporter; NIH 3T3 STAT1-luciferase reporter, IFN-gamma, luminescence; 100% = IFN-gamma alone, no compound; activation (% of control), % at 5.5 µM; 200,000 tested, 2.6% active;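 active = activation above the screen-wide mean activation plus 3 SD, cut at about 130% in these data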;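 also: raw ratio to IFN-gamma control signal so 100% means no change and 0% no light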
Pf gametocyte: late stage P. falciparum gametocyte viability inhibitors, primary screen, ATP luminescence, HTS | 150,000 tested, 0.065% active | inhibition, % at 10.9 µM | P. falciparum stage V gametocytes, 24 h;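 active = inhibition above the mean plus 3 SD of compounds within the control limits, set per campaign, cut at about 38% in these data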;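 also: 0% = DMSO wells and 100% = medium only without gametocytes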
STAT1 act conf: STAT1 signaling activators, confirmation, cell-based, HTS, luciferase reporter; 1,200 tested, 97% active; NIH 3T3 STAT1-luciferase reporter, IFN-gamma potentiation, luminescence; 100% = IFN-gamma EC80 alone, no compound; AID 1262, 2008; shares compounds with STAT1 activator; activation (% of control), % at 5.7 µM;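 active = activation above a set limit carried over from the earlier primary STAT1 screen, cut at about 140% in these data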;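 also: simple ratio to median IFN-gamma plus DMSO wells so 0% means no light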
NFkB act STAT1ct: NF-kB reporter activators, TNF-alpha stimulated, counter-screen for STAT1 activator project, cell-based, HEK293T, luciferase luminescence. 100% = TNF-alpha with vehicle only. AID 1306, 2008. activation (% of control), % at 5.7 µM. 1,200 tested, 43% active. shares compounds with STAT1 activator;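 active = activation above the mean of solvent-only control wells plus 3 SD, set per campaign, cut at about 130% in these data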;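 also: TNF-alpha given at a submaximal dose yielding about 80% of full reporter signal; values are well signal over median control so 100% means no change and 0% no light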
STAT3 act STAT1c: STAT3 reporter activation by STAT1 hits, confirmation, counter-screen for STAT1 activator project, U3A cells, luciferase, luminescence. activation (% of control), % at 5.7 µM. 1,200 tested, 46% active. shares compounds with STAT1 activator. IL-6; cells lack STAT1; 100 = IL-6 alone, no compound effect;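 active = activation above the solvent-only control well mean plus 3 SD, set per plate batch, cut at about 110% in these data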;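 also: 0% = no luminescence and 100% = median IL-6 plus DMSO wells; higher means more STAT3 reporter activation so hits are non-selective activators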
* = called active by the depositor; nt = no result shown.

SMILES	STAT3 activator	NF-kB neuron act	APP 5'UTR act	STAT1 blocker	STAT1 activator	Pf gametocyte	STAT1 act conf	NFkB act STAT1ct	STAT3 act STAT1c
CC(C)(C)c1ccc(OCCn2ccccc2=O)cc1	94	5.5*	115	-82	177*	-1	197*	128	117*
O=C(c1cc2c(s1)CCCC2)N1CCN(c2ccccc2)CC1	99	1.3	15	-8	106	-6	nt	nt	nt
Oc1ccc(/C=N/Nc2ccc(C(F)(F)F)cn2)cc1	87	4.8*	127	-76	168*	nt	172*	108	99
COc1ccc(-c2nc3ccc([N+](=O)[O-])cc3[nH]2)cc1	79	8.7*	160*	-93	182*	-16	251*	131	98
Cc1ccc(/C=C(\C#N)C(=O)Nc2ccccn2)o1	103	4.3*	100	-100	187*	15	205*	138*	111*
Brc1ccccc1/C=N/Nc1ccc2ccccc2n1	128	9.4*	119	-64	158*	-27	191*	120	146*
COCCNc1cnn(-c2ccccc2)c(=O)c1Cl	nt	nt	nt	nt	nt	0	nt	nt	nt
CC(C)c1ccc(N(CC(=O)NCCSC(C)(C)C)S(C)(=O)=O)cc1	112	1.5	0	-7	107	3	nt	nt	nt
Cn1ccnc1C1CCCCN1Cc1nc(-c2ccc(Cl)cc2)no1 (stereo not given)	102	1.1	8	-1	99	-21	nt	nt	nt
CN(C)C(=O)c1nc2ccccc2s1	97	0.86	8	-4	103	-6	nt	nt	nt
NC(N)=Nc1nc(C2COc3ccccc3O2)cs1 (stereo not given)	92	5*	166*	-72	164*	-10	202*	132	105
COc1cccc(C=O)c1OCCCOc1cccc2cccnc12	nt	nt	nt	nt	nt	0	nt	nt	nt
C=C(C)CN(CC)C(=O)CCc1nnc(CCCc2ccccc2)o1	114	2.4	85	-61	154*	6	172*	133	123*
CCOc1cc(C(=O)NCCCNC(=O)c2cc(OCC)c(OCC)c(OCC)c2)cc(OCC)c1OCC	nt	nt	nt	nt	nt	-8	nt	nt	nt
COCC(C)n1c(C)cc(C(=O)CSc2nc3ccccc3c(=O)[nH]2)c1C (stereo not given)	80	0.98	0	16	85	5	nt	nt	nt
COc1cc(NC(=O)c2csc3c2CCCC3)ncn1	86	3.3*	62	-77	171*	nt	193*	128	102
Cc1ccc2cc(CCNC(=O)c3cccs3)c(=O)[nH]c2c1C	103	4*	126	-71	165*	nt	187*	135*	110
O=C(CSc1nnc2ccccn12)c1ccc2c(c1)OCCO2	112	3.2	123	-62	158*	7	186*	132	130*
Cc1cc(C(=O)CN2CCC(C)CC2)c(C)n1-c1ccc(F)cc1	106	0.74	136*	-63	157*	-7	164*	132	118*
CCc1nc2ccccc2n1Cc1ccc(OC)c(OC)c1	102	1.2	0	16	86	nt	nt	nt	nt
CC(=O)c1c(C)[nH]c(C(=O)OCC(=O)Nc2sc3c(c2C#N)CCC(C)C3)c1C (stereo not given)	nt	nt	nt	nt	nt	-20	nt	nt	nt
S=C(c1ccc(-c2ccc(Cl)cc2)o1)N1CCCCC1	97	4.9*	184*	-87	181*	nt	222*	138*	115*

High-throughput results as filed in PubChem BioAssay.
